From ChEMBL document CHEMBL4354800, “Amphiphilic nebramine-based hybrids Rescue legacy antibiotics from intrinsic resistance in multidrug-resistant Gram-negative bacilli” (Eur J Med Chem, 2019)
Calls of active or inactive are those of the source. The calls are words filed in the database; no cut-off is given here.

How the values were obtained:
Pseudomonas aeruginosa [1] = assay: Potentiation of ciprofloxacin-induced antibacterial activity against MDR/XDR Pseudomonas aeruginosa isolate PA260-97103 harboring GyrA T83I mutant assessed as fold reduction in ciprofloxacin MIC at 9 uM incubated for 18 hrs by broth microdilution method; type: functional
Pseudomonas aeruginosa [2] = assay: Potentiation of rifampicin-induced antibacterial activity against MDR/XDR Pseudomonas aeruginosa isolate 91433 devoid of GyrA T83I mutant assessed as fold reduction in rifampicin MIC at 9 uM incubated for 18 hrs by broth microdilution method; type: functional
Outline: (§1)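 CLSI broth microdilution. Overnight cultures were set to 0.5 McFarland in saline, diluted 1:50 in Mueller-Hinton broth to a final 5 × 10^5 CFU/mL, and incubated 18 h at 37 °C against 2-fold antibiotic dilutions. A fixed adjuvant level was present throughout. MIC = lowest concentration with no visible turbidity, confirmed at 590 nm. Potentiation = fold drop in antibiotic MIC versus antibiotic alone.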

Escherichia coli = assay: Antimicrobial activity against Escherichia coli 94474 incubated for 18 hrs by broth dilution method; type: functional; conditions: Escherichia coli, 94474, 18 h
Outline: (§2)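 CLSI broth microdilution. Overnight cultures were adjusted to 0.5 McFarland in saline, diluted 1:50 in Mueller-Hinton broth, and inoculated at a final 5 × 10^5 CFU/mL. Compounds were tested as 2-fold serial dilutions and incubated 18 h at 37 °C. MIC was the lowest concentration with no visible turbidity, confirmed by absorbance at 590 nm.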

Klebsiella pneumoniae [3] = assay: Antimicrobial activity against Klebsiella pneumoniae 113254 incubated for 18 hrs by broth dilution method; type: functional; conditions: Klebsiella pneumoniae, 113254, 18 h; outline: as §2
Acinetobacter baumannii [4] = assay: Synergistic antibacterial activity against multidrug-resistant Acinetobacter baumannii AB110193 assessed as fractional inhibitory concentration index in presence of minocycline incubated for 18 hrs by broth dilution method; type: functional
Klebsiella pneumoniae [5] = assay: Synergistic antibacterial activity against Klebsiella pneumoniae 113250 assessed as fractional inhibitory concentration index in presence of minocycline incubated for 18 hrs by broth dilution method; type: functional
Outline: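 Checkerboard titration of the adjuvant against the antibiotic, run under the CLSI microdilution conditions (MHB, 5 × 10^5 CFU/mL, 18 h, 37 °C). Each agent's FIC is its MIC in combination divided by its MIC alone; FICI is the sum of the two FICs. FICI ≤0.5 was read as synergy, >0.5–4.0 as no interaction, and >4.0 as antagonism.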

Acinetobacter baumannii [6] = assay: Potentiation of minocycline-induced antibacterial activity against multidrug-resistant Acinetobacter baumannii AB92247 assessed as fold reduction in minocycline MIC at 4.1 uM incubated for 18 hrs by broth dilution method; type: functional
Pseudomonas aeruginosa [7] = assay: Potentiation of rifampicin-induced bactericidal activity in MDR/XDR Pseudomonas aeruginosa isolate PA259-96918 harboring GyrA T83I mutant assessed as decrease in viable bacterial count at 1 ug/ml incubated for 8 hrs in presence of 1 ug/ml rifampicin by time kill curve assay; type: functional, organism-based
Outline: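 Time-kill assay against XDR P. aeruginosa PA259. Overnight culture adjusted to 0.5 McFarland in saline, diluted 1:50 in LB. Incubated at 37 °C for 24 h with rifampicin and adjuvant, alone or combined at various concentrations. Aliquots taken at intervals, serially diluted in PBS and plated on LB agar. Colonies counted after 20 h at 37 °C. Untreated cells as control.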

[8] = Hemolytic activity against porcine erythrocytes assessed as hemoglobin release at 512 ug/ml incubated for 1 hr by spectrophotometric analysis relative to control; type: ADME, cell-based, Sus scrofa, Erythrocyte; conditions: pig, read-out: Activity
Outline: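 Porcine erythrocytes were washed three times in PBS and used at 3 × 10^8 cells/mL final. Compounds were serially diluted in PBS at twice the final concentration, mixed with an equal volume of cells, and incubated 1 h at 37 °C. After centrifugation (1000 g, 4 °C, 10 min), hemoglobin in the supernatant was read at 570 nm. Percent hemolysis was scaled between PBS (0%) and 0.1% Triton X-100 (100%).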

Pseudomonas aeruginosa [9] = assay: Antimicrobial activity against XDR Pseudomonas aeruginosa isolate PA264 infected in Galleria mellonella larvae assessed as survival rate at 50 mg/kg co-administered with 50 mg/kg rifampicin at 2 hrs post-inoculation measured after 18 hrs relative to control; type: functional
Outline: (§3)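 G. mellonella larvae were injected with ~5 CFU of P. aeruginosa PA264 (10 µL of 5 × 10^2 CFU/mL in PBS) and held 2 h at 37 °C. A single 10 µL injection followed: monotherapy or rifampicin + compound (25+25, 50+50 or 75+75 mg/kg), with PBS as control. Larvae kept at 37 °C were scored every 6 h to 24 h; dead = no response to touch. n = 30 (two runs of 15); Kaplan-Meier.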

Pseudomonas aeruginosa [10] = assay: Antimicrobial activity against XDR Pseudomonas aeruginosa isolate PA264 infected in Galleria mellonella larvae assessed as survival rate at 25 mg/kg co-administered with 25 mg/kg rifampicin at 2 hrs post-inoculation measured after 18 hrs relative to control; type: functional; outline: as §3
Enterobacter cloacae = assay: Potentiation of rifampicin-induced antibacterial activity against Enterobacter cloacae 117029 assessed as fold reduction in rifampicin MIC at 4.1 uM incubated for 18 hrs by broth dilution method; type: functional
Outline: (§4)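 Antibiotic MIC determined by CLSI broth microdilution (MHB, 5 × 10^5 CFU/mL, 18 h, 37 °C), once alone and once with a fixed concentration of the adjuvant. Potentiation is the ratio of the antibiotic MIC alone to its MIC in the presence of the adjuvant.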

Pseudomonas aeruginosa [11] = assay: Synergistic antibacterial activity against MDR/XDR Pseudomonas aeruginosa isolate PA264-104354 harboring GyrA T83I mutant assessed as fractional inhibitory concentration index in presence of moxifloxacin incubated for 18 hrs by broth microdilution method; type: functional
Outline: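 Checkerboard synergy assay. Antibiotic and adjuvant in twofold dilutions in Mueller-Hinton broth. Inoculum 5 × 10^5 CFU/mL from a 0.5 McFarland suspension, 18 h at 37 °C, MIC read by turbidity and confirmed at 590 nm. FIC = MIC in combination / MIC alone for each agent, FICI = sum. Interpreted as ≤0.5 synergy, 0.5–4 no interaction, >4 antagonism.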

Pseudomonas aeruginosa [12] = assay: Potentiation of moxifloxacin-induced antibacterial activity against MDR/XDR Pseudomonas aeruginosa isolate PA264-104354 harboring GyrA T83I mutant assessed as fold reduction in moxifloxacin MIC at 7.5 uM incubated for 18 hrs by broth microdilution method; type: functional; outline: as §1
Acinetobacter baumannii [13] = assay: Synergistic antibacterial activity against multidrug-resistant Acinetobacter baumannii AB030 assessed as fractional inhibitory concentration index in presence of rifampicin incubated for 18 hrs by broth dilution method; type: functional
Klebsiella pneumoniae [14] = assay: Potentiation of rifampicin-induced antibacterial activity against Klebsiella pneumoniae 116381 assessed as fold reduction in rifampicin MIC at 7.5 uM incubated for 18 hrs by broth dilution method; type: functional; outline: as §4
Pseudomonas aeruginosa [15] = assay: Potentiation of minocycline-induced antimicrobial activity against MDR/XDR Pseudomonas aeruginosa isolate PA262-101856 harboring GyrA Thr83Ile mutant assessed as minocycline MIC80 incubated for 18 hrs by broth microdilution method (reference value: 32 microg/ml); type: functional; conditions: isolate PA262-101856, 18 h
Pseudomonas aeruginosa [16] = assay: Potentiation of minocycline-induced antimicrobial activity against MDR/XDR Pseudomonas aeruginosa isolate 91433 devoid of GyrA Thr83Ile mutant assessed as minocycline MIC80 incubated for 18 hrs by broth microdilution method (reference value: 32 microg/ml); type: functional; conditions: isolate 91433, 18 h

## Cl.Cl.Cl.Cl.Cl.Cl.NC[C@H]1O[C@H](O[C@H]2[C@H](OCCCCCCCCCCN3CCN(Cc4cccc5ccccc45)CC3)[C@@H](O)[C@H](N)C[C@@H]2N)[C@H](N)C[C@@H]1O
Pseudomonas aeruginosa [1]
  fold change (FC): 8
Pseudomonas aeruginosa [2]
  fold change (FC): 4

## Cl.Cl.Cl.Cl.Cl.NC[C@H]1O[C@H](O[C@H]2[C@H](OCCCCCCCCCCCCN3CCN(c4cc5c(cc4F)c(=O)c(C(=O)O)cn5C4CC4)CC3)[C@@H](O)[C@H](N)C[C@@H]2N)[C@H](N)C[C@@H]1O
Escherichia coli
  MIC: > 128 µg/mL
Klebsiella pneumoniae [3]
  MIC: 128 µg/mL
Acinetobacter baumannii [4]
  fractional inhibitory concentration index (FICI): >1
Klebsiella pneumoniae [5]
  fractional inhibitory concentration index (FICI): 0.504
Acinetobacter baumannii [6]
  fold change (FC): 2
Pseudomonas aeruginosa [7]
  Activity: Active
[8]
  hemolysis at 1 h, 512 ug/ml: < 10%
Pseudomonas aeruginosa [9]
  survival at 50 mg/kg: 60%
Pseudomonas aeruginosa [10]
  survival at 25 mg/kg: 33%
Enterobacter cloacae
  fold change (FC): >=256

## COc1c(N2C[C@@H]3CCCN(CCCCCCCCCCCCO[C@@H]4[C@@H](O)[C@H](N)C[C@H](N)[C@H]4O[C@H]4O[C@H](CN)[C@@H](O)C[C@H]4N)[C@@H]3C2)c(F)cc2c(=O)c(C(=O)O)cn(C3CC3)c12.Cl.Cl.Cl.Cl.Cl
Pseudomonas aeruginosa [11]
  fractional inhibitory concentration index (FICI): 0.09
Pseudomonas aeruginosa [12]
  fold change (FC): 16
Acinetobacter baumannii [13]
  fractional inhibitory concentration index (FICI): 0.031 - 0.281
Klebsiella pneumoniae [14]
  fold change (FC): >=1024
Pseudomonas aeruginosa [15]
  MIC80: 1 µg/mL
Pseudomonas aeruginosa [16]
  MIC80: 1 µg/mL
